Measured values taken from ChEMBL document CHEMBL4265907, “Design, synthesis and pharmacological evaluation of N4,N6-disubstituted pyrimidine-4,6-diamine derivatives as potent EGFR inhibitors in non-small cell lung cancer” (Eur J Med Chem, 2018).

What was measured:
[1] = target: RAC-alpha serine/threonine-protein kinase (Homo sapiens) (UniProt P31749); assay: Inhibition of recombinant human N-terminal His-tagged full length human AKT1 (1 to 480 residues) expressed in baculovirus infected Sf9 insect cells at 1 uM using FAM-labeled peptide as substrate after 10 mins by mobility shift assay relative to control
Method in brief: (§1)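 Caliper mobility-shift kinase assay. Kinase in kinase base buffer was preincubated with compound for 10 min at room temperature. FAM-labelled peptide and ATP at Km were then added, and the reaction ran at 28 °C until quenched with buffer. Screening concentration was 1 µM. Percent inhibition = (max − conversion)/(max − min) × 100, with DMSO as max and a low control as min.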

[2] = target: Platelet-derived growth factor receptor beta (Homo sapiens) (UniProt P09619); assay: Inhibition of N-terminal GST-tagged human PDGFRbeta cytoplasmic domain (557 to 1106 residues) expressed in baculovirus expression system at 1 uM using FAM-labeled peptide as substrate after 10 mins by mobility shift assay relative to control; method in brief: as §1
[3] = target: T1, Inhibitor of nuclear factor kappa-B kinase subunit beta (Homo sapiens) (UniProt O14920); assay: Inhibition of human N-terminal His-tagged truncated IKKB (1 to 662 residues) expressed in baculovirus expression system at 1 uM using FAM-labeled peptide as substrate after 10 mins by mobility shift assay relative to control; method in brief: as §1
T1 sequence (whole entry): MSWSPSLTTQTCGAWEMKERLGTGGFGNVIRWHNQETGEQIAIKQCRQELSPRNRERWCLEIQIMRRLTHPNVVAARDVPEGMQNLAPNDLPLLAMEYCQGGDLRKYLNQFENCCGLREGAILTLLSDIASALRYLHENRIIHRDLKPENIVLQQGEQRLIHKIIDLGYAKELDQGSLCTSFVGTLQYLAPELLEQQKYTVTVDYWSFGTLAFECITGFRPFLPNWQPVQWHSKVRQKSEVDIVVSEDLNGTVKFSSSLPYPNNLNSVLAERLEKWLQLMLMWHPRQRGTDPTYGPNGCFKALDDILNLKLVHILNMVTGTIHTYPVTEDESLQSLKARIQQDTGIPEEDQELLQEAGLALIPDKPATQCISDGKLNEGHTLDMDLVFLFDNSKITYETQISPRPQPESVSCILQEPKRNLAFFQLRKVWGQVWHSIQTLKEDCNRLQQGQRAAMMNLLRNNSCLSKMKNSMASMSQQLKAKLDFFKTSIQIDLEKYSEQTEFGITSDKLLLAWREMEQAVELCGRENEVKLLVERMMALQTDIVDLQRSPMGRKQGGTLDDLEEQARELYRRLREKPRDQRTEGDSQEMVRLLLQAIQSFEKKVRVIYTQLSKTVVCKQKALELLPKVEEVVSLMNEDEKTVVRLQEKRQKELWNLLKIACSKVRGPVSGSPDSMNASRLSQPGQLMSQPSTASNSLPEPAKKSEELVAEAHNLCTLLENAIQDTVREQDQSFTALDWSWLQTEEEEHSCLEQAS

[4] = target: Proto-oncogene tyrosine-protein kinase Src (Homo sapiens) (UniProt P12931); assay: Inhibition of N-terminal GST-tagged full length human SRC cytoplasmic domain (1 to 536 residues) expressed in baculovirus expression system at 1 uM using FAM-labeled peptide as substrate after 10 mins by mobility shift assay relative to control; method in brief: as §1
[5] = target: Proto-oncogene tyrosine-protein kinase receptor Ret (Homo sapiens) (UniProt P07949); assay: Inhibition of N-terminal GST-tagged human RET cytoplasmic domain (658 to 1114 residues) expressed in baculovirus expression system at 1 uM using FAM-labeled peptide as substrate after 10 mins by mobility shift assay relative to control; method in brief: as §1
[6] = target: Receptor tyrosine-protein kinase erbB-2 (Homo sapiens) (UniProt P04626); assay: Inhibition of N-terminal His-tagged human HER2 cytoplasmic domain (676 to 1255 residues) expressed in baculovirus expression system at 1 uM using FAM-labeled peptide as substrate after 10 mins by mobility shift assay relative to control; method in brief: as §1
[7] = target: Fibroblast growth factor receptor 1 (Homo sapiens) (UniProt P11362); assay: Inhibition of N-terminal GST-tagged human FGFR1 cytoplasmic domain (398 to 822 residues) expressed in baculovirus expression system at 1 uM using FAM-labeled peptide as substrate after 10 mins by mobility shift assay relative to control; method in brief: as §1
[8] = target: Insulin-like growth factor 1 receptor (Homo sapiens) (UniProt P08069); assay: Inhibition of human His-tagged IGF1R cytoplasmic domain (960 to 1397 residues) expressed in baculovirus expression system at 1 uM using FAM-labeled peptide as substrate after 10 mins by mobility shift assay relative to control; method in brief: as §1
[9] = target: Fibroblast growth factor receptor 2 (Homo sapiens) (UniProt P21802); assay: Inhibition of N-terminal GST-tagged human FGFR2 cytoplasmic domain (399 to 821 residues) expressed in baculovirus expression system at 1 uM using FAM-labeled peptide as substrate after 10 mins by mobility shift assay relative to control; method in brief: as §1
[10] = target: Serine/threonine-protein kinase B-raf (Homo sapiens) (UniProt P15056); assay: Inhibition of recombinant human GST-tagged full length BRAF expressed in baculovirus expression system at 1 uM using FAM-labeled peptide as substrate after 10 mins by mobility shift assay relative to control; method in brief: as §1
[11] = target: Vascular endothelial growth factor receptor 3 (Homo sapiens) (UniProt P35916); assay: Inhibition of recombinant human GST-tagged FLT4 cytoplasmic domain (800 to 1297 residues) expressed in baculovirus expression system at 1 uM using FAM-labeled peptide as substrate after 10 mins by mobility shift assay relative to control; method in brief: as §1
[12] = target: Vascular endothelial growth factor receptor 2 (Homo sapiens) (UniProt P35968); assay: Inhibition of N-terminal GST-tagged human KDR cytoplasmic domain (790 to 1356 residues) expressed in baculovirus expression system at […] using FAM-labeled peptide as substrate after 10 mins by mobility shift assay relative to control; method in brief: as §1
[13] = target: Receptor tyrosine-protein kinase erbB-4 (Homo sapiens) (UniProt Q15303); assay: Inhibition of N-terminal GST-tagged human HER4 cytoplasmic domain (676 to 1308 residues) expressed in baculovirus expression system at 1 uM using FAM-labeled peptide as substrate after 10 mins by mobility shift assay relative to control; method in brief: as §1
[14] = target: Platelet-derived growth factor receptor alpha (Homo sapiens) (UniProt P16234); assay: Inhibition of recombinant human GST-tagged PDGFRalpha cytoplasmic domain (550 to 1089 residues) expressed in baculovirus expression system at 1 uM using FAM-labeled peptide as substrate after 10 mins by mobility shift assay relative to control; method in brief: as §1
[15] = target: Vascular endothelial growth factor receptor 1 (Homo sapiens) (UniProt P17948); assay: Inhibition of recombinant human GST-tagged FLT1 cytoplasmic domain (781 to 1338 residues) expressed in baculovirus expression system at 1 uM using FAM-labeled peptide as substrate after 10 mins by mobility shift assay relative to control; method in brief: as §1
[16] = target: Tyrosine-protein kinase JAK2 (Homo sapiens) (UniProt O60674); assay: Inhibition of human N-terminal His-tagged JAK2 catalytic domain (826 to 1132 residues) expressed in baculovirus expression system at 1 uM using FAM-labeled peptide as substrate after 10 mins by mobility shift assay relative to control; method in brief: as §1

Vascular endothelial growth factor receptor 1 (Homo sapiens), sequence (P17948 whole entry, the tested form may be a part): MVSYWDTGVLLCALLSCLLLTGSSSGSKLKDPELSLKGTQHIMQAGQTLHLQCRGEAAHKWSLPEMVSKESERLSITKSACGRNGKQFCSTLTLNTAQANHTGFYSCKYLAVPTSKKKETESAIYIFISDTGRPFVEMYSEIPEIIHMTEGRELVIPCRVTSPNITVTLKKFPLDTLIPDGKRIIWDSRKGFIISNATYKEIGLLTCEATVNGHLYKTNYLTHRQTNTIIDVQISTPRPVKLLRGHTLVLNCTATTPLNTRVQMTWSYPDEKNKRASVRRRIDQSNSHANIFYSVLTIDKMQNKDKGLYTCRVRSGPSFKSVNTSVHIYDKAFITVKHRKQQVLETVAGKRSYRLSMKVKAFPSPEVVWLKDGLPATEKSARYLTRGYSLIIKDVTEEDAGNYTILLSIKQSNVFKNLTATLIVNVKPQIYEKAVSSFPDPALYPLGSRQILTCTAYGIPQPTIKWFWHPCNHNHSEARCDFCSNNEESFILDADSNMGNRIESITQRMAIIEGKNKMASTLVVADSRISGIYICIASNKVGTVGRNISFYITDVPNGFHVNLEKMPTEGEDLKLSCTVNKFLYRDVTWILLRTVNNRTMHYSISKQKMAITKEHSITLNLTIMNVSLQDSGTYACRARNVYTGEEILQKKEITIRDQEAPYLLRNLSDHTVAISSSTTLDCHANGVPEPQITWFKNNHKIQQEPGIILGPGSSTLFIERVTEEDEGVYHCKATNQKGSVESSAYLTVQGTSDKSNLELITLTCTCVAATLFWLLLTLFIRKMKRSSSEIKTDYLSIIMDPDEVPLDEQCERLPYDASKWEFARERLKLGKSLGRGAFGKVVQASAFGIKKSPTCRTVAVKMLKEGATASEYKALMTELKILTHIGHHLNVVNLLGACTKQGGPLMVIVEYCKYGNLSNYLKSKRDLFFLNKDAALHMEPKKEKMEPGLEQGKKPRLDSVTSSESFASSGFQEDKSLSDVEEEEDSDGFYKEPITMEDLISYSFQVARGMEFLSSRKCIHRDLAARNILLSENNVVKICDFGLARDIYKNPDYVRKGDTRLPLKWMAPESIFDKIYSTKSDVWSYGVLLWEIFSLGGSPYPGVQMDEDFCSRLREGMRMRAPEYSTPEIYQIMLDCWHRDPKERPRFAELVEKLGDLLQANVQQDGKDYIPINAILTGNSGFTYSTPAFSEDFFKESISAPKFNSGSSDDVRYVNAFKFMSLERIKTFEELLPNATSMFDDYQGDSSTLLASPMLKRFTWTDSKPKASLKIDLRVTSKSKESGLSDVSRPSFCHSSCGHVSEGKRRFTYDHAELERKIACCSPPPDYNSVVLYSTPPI
Platelet-derived growth factor receptor alpha (Homo sapiens), sequence (P16234 whole entry, the tested form may be a part): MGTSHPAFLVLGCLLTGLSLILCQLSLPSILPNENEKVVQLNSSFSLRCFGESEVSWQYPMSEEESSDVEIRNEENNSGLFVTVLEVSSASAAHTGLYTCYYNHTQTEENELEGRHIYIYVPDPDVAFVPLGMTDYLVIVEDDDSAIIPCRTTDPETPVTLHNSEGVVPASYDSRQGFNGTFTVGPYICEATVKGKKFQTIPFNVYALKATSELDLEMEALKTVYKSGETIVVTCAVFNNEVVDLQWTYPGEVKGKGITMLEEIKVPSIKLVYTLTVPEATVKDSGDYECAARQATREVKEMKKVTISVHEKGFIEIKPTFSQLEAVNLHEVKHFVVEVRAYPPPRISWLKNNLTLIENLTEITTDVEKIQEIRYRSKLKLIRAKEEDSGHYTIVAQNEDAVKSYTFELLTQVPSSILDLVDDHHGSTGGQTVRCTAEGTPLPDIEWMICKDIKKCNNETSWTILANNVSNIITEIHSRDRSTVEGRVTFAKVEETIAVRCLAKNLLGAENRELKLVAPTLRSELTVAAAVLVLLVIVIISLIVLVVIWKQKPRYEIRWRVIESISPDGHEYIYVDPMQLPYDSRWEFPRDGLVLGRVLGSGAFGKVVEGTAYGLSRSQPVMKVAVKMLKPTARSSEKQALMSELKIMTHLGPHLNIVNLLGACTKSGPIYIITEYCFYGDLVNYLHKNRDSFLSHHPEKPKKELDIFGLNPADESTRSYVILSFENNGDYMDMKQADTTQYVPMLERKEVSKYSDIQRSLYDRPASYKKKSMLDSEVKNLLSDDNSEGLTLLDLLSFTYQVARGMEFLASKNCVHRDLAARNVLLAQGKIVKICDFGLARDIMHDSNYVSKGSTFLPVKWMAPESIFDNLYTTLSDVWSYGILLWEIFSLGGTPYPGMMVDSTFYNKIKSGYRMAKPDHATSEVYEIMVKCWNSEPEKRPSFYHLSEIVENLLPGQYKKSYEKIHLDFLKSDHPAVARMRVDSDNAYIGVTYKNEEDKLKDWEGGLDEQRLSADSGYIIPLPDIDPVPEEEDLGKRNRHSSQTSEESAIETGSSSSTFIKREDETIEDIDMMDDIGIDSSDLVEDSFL
Serine/threonine-protein kinase B-raf (Homo sapiens), sequence (P15056 whole entry, the tested form may be a part): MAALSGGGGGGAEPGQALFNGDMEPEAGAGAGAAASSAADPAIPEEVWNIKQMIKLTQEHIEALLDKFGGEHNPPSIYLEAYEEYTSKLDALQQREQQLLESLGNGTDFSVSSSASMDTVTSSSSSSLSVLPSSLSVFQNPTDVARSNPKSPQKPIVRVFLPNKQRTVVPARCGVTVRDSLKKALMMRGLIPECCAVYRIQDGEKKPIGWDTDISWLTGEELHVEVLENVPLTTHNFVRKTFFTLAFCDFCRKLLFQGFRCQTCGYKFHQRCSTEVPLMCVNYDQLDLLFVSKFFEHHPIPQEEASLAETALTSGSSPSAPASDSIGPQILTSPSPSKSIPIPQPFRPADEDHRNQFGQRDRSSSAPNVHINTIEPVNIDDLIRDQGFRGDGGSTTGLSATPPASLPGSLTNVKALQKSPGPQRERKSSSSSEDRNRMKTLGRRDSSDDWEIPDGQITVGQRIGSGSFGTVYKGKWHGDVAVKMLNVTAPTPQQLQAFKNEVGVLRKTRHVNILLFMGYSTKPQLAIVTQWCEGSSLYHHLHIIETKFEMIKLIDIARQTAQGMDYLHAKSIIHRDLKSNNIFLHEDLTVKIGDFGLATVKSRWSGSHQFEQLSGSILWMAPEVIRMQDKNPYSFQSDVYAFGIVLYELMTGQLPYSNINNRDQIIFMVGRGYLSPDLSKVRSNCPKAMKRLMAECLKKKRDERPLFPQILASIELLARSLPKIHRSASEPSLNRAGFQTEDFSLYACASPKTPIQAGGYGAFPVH
Proto-oncogene tyrosine-protein kinase Src (Homo sapiens), sequence (P12931 2-536 limits assumed): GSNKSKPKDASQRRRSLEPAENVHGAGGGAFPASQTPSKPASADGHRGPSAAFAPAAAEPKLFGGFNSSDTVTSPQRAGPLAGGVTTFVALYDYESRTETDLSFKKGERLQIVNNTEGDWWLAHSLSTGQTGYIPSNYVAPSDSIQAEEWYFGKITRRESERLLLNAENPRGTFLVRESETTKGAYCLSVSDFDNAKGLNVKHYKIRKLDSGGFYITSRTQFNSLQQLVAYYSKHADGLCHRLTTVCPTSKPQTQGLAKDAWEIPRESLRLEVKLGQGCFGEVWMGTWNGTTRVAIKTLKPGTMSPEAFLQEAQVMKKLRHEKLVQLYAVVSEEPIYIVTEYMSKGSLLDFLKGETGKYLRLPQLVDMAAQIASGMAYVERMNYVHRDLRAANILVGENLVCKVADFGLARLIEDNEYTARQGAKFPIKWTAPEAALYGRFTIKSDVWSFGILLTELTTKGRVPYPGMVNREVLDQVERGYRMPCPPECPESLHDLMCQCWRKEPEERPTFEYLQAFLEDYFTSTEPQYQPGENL
Vascular endothelial growth factor receptor 3 (Homo sapiens), sequence (P35916 whole entry, the tested form may be a part): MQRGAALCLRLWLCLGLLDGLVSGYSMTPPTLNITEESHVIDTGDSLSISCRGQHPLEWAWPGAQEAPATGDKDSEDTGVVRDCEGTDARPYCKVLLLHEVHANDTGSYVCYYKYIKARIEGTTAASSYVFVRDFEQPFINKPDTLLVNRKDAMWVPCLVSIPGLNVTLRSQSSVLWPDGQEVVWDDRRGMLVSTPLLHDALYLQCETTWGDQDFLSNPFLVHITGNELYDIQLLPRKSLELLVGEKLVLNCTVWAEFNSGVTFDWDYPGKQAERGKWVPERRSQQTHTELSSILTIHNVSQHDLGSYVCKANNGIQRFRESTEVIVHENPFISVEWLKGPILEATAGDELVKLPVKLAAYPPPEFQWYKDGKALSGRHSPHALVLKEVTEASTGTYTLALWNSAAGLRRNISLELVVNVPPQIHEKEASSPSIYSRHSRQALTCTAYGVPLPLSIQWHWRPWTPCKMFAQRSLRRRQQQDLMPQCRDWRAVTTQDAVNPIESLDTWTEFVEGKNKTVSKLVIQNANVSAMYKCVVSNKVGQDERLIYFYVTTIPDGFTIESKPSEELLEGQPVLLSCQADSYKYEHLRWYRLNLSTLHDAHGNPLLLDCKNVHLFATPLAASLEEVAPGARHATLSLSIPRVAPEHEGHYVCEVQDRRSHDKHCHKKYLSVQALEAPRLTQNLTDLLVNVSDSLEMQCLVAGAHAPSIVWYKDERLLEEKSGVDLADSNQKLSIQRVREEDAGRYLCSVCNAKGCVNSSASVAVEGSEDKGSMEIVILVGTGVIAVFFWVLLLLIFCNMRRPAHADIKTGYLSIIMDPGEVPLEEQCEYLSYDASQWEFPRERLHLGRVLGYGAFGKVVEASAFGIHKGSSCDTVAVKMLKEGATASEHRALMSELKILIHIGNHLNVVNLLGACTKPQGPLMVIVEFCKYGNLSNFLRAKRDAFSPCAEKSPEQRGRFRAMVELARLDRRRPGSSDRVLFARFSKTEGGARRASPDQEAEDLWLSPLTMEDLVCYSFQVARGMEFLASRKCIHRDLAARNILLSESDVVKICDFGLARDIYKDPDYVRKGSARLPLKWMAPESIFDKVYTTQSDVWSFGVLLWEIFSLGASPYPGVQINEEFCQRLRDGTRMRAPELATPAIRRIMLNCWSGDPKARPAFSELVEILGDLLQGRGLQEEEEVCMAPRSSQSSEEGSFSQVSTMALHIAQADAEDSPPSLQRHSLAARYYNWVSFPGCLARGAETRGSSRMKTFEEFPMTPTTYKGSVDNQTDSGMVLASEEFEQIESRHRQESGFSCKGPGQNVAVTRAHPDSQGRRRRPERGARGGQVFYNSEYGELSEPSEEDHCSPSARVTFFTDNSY

SMILES | inhibition [1] | inhibition [2] | inhibition [3] | inhibition [4] | inhibition [5] | inhibition [6] | inhibition [7] | inhibition [8] | inhibition [9] | inhibition [10] | inhibition [11] | inhibition [12] | inhibition [13] | inhibition [14] | inhibition [15] | inhibition [16]
O=C(O)CCCC(=O)Nc1cc(Nc2cccc(Cl)c2)ncn1 | 0% | 74.1% | 1.1% | 83.7% | 16.8% | 57.3% | 13.5% | 13.2% | 16.5% | 79.3% | 29.4% | 8.5% | 88.6% | 43% | 12.3% | 12.7%
COc1cccc(Nc2cc(NC(=O)CCCC(=O)O)ncn2)c1 | 6.8% | 10.3% | 13.3% | 16.6% | 7.7% | -1.9% | 24% | 10.1% | 21.4% | 11.3% | 29.4% | 10.5% | 21.7% | 8% | 11.8% | 17.7%
COc1cccc(Nc2cc(Nc3cc(OC)ccc3OC)ncn2)c1 | -2.1% | 30.4% | -2.1% | 33.2% | 16.3% | -4.2% | 4.8% | 6.3% | 9.8% | 47.5% | 47.3% | 7.3% | 11.3% | 26.9% | 18.1% | 0.7%
O=C(O)CCCC(=O)Nc1cc(N2CCOCC2)ncn1 | -3% | 10% | -3.2% | 11.7% | 8.5% | -1.5% | 5.6% | 4% | 5.9% | 16.7% | 9.5% | 14.4% | 8.3% | 9.2% | -9.5% | 0.2%
CCOC(=O)c1ccc(Nc2cc(NC(=O)CCCC(=O)O)ncn2)cc1 | 4.7% | 24.2% | 1.2% | 11.4% | 10.4% | 4.9% | 5.6% | 9.2% | 7.2% | 12.7% | 28.2% | -1.4% | 27.1% | 4.7% | 2.9% | 4.2%
COc1ccc(Nc2cc(NC(=O)c3ccccc3)ncn2)cc1 | -3.4% | 29.4% | 3.5% | 27.7% | 2.9% | 55.8% | -1.6% | 5.3% | 8.3% | 16.6% | 21.6% | 12.4% | 71.4% | 21.7% | 2.3% | -4.2%
